From ChEMBL document CHEMBL4725242, “Discovery of GS-9688 (Selgantolimod) as a Potent and Selective Oral Toll-Like Receptor 8 Agonist for the Treatment of Chronic Hepatitis B” (J Med Chem, 2020)

Molecular target: T1, Toll-like receptor 8 (Homo sapiens, UniProt Q9NR97)
T1 sequence (Q9NR97 whole entry): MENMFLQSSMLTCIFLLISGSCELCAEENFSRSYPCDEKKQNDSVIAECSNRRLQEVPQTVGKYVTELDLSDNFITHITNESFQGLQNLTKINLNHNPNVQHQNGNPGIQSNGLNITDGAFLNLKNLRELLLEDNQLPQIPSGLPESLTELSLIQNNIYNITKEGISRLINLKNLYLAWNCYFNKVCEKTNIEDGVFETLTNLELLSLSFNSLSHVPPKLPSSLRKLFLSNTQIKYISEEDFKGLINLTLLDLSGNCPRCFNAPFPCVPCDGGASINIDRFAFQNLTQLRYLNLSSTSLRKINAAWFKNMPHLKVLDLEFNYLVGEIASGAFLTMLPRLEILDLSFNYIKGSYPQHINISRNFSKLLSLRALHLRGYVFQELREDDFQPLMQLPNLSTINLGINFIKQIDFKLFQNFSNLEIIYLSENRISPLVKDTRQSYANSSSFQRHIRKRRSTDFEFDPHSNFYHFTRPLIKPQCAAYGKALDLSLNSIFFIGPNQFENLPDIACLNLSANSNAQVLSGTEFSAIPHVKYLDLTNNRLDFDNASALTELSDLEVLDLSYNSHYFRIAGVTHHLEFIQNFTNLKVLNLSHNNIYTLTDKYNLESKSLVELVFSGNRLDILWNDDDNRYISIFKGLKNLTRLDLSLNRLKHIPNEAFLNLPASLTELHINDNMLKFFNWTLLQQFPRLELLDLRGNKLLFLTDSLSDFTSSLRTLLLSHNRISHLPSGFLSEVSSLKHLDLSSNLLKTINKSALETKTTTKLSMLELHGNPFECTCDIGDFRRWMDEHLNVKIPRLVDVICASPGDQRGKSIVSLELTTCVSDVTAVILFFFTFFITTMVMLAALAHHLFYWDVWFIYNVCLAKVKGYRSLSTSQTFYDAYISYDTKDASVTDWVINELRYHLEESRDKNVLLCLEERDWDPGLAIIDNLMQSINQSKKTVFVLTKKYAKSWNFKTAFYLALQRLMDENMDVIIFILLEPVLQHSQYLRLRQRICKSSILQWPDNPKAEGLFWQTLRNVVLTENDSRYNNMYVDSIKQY
Assay: Agonist activity at TLR8 in human cryopreserved PBMC assessed as induction of IL-12p40 production measured after 24 hrs
Settings: not given

Going from `CCCCCC[C@](C)(CO)Nc1nc(N)nc2cccnc12` to `CCCCC(CO)(CCCC)Nc1nc(N)nc2cccnc12`, the EC50 rises from 10 µM to greater than 50 µM. The first is the more potent here.

Compared with `CCCCOc1nc(N)nc2cccnc12`, `CCCCNc1nc(N)nc2cccnc12` is lower in EC50: greater than 50 µM for the first, 1.9 µM for the second.

Going from `CCCC[C@@H](Nc1nc(N)nc2cccnc12)C(=O)NC` to `CCCC[C@H](CN)Nc1nc(N)nc2cccnc12`, the EC50 falls from greater than 50 µM to 25 µM.

Compared with `CCCC[C@@H](CO)Nc1cc(N)nc2ccccc12`, `CCCC[C@@H](CO)Nc1nc(N)nc2ccccc12` is lower in EC50: greater than 50 µM for the first, 0.71 µM for the second.

First: CCCC[C@@](C)(CO)Nc1nc(N)nc2cc(F)cnc12
Second: CCCC[C@](C)(CO)Nc1nc(N)nc2cc(Cl)cnc12
The EC50 of the first is 12-fold higher: 3.3 µM for the first, 0.27 µM for the second.

Going from `CCCCC[C@H](CO)Nc1nc(N)nc2cccnc12` to `CCCC[C@H](CO)Nc1nc(N)nc2ccccc12`, the EC50 falls from 3.33 µM to 1.84 µM (1.8-fold). The second is the more potent here.

Going from `CCCN(CCC)C(=O)C1=Cc2ccc(-c3ccc(C(=O)N4CCCC4)cc3)cc2N=C(N)C1` [MOTOLIMOD] to `CCCC[C@@](C)(Nc1nc(N)nc2cc(F)cnc12)C(=O)O`, the EC50 rises from 1.3 µM to greater than 50 µM. The first is the more potent here.

Compound `C[C@](CO)(CCCCO)Nc1nc(N)nc2cc(F)cnc12` has an EC50 greater than 50 µM.

Molecular target: T2, Toll-like receptor 7 (Homo sapiens, UniProt Q9NYK1)
T2 sequence (Q9NYK1 whole entry): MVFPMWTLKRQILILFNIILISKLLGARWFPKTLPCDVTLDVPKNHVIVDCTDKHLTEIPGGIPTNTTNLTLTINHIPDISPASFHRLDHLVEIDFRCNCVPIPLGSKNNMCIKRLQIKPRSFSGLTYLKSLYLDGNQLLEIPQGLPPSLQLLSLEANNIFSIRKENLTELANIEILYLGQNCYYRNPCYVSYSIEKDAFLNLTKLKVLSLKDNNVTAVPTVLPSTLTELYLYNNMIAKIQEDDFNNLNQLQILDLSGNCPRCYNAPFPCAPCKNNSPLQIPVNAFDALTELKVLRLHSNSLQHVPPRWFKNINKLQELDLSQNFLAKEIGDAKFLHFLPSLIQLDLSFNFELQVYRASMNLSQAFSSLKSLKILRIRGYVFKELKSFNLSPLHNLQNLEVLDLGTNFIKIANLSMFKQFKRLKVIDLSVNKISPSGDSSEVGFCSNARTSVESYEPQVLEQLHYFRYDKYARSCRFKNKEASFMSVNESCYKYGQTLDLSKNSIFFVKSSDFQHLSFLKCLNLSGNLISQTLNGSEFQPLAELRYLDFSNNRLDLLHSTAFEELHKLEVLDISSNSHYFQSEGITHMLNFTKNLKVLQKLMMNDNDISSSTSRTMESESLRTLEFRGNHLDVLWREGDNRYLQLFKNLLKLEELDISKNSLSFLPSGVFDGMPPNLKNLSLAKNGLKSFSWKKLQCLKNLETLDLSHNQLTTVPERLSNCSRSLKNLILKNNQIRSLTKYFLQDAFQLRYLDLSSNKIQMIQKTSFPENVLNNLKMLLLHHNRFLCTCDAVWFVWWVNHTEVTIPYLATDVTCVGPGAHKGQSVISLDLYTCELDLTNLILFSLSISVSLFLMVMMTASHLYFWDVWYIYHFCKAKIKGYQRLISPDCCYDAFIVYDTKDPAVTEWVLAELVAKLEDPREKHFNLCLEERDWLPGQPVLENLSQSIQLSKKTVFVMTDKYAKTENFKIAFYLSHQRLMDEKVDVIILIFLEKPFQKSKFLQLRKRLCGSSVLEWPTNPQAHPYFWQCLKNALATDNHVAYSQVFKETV
Assay: Agonist activity at TLR7 in human cryopreserved PBMC assessed as induction of IFNalpha production measured after 24 hrs
Settings: not given
Procedure, shortened: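 Cryopreserved healthy-donor human PBMC, recovered 2 h at 37°C/5% CO2, then 100k cells/well in RPMI/10% FBS exposed 24 h at 37°C to a 10-point half-log dilution series (0.5% final DMSO). Supernatant IFNα-2a quantified by MSD electrochemiluminescence immunoassay. For the ratio, divided by the IL-12p40 EC50 from the same PBMC screen.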

`CCCCCC[C@](C)(CO)Nc1nc(N)nc2cccnc12` and `CCCCC(CO)(CCCC)Nc1nc(N)nc2cccnc12` cannot be ordered by EC50: greater than 50 µM for the first, greater than 50 µM for the second.

First: CCCCOc1nc(N)nc2cccnc12
Second: CCCCNc1nc(N)nc2cccnc12
The EC50 of the first is higher: greater than 50 µM for the first, 2.2 µM for the second.

`CCCC[C@@H](Nc1nc(N)nc2cccnc12)C(=O)NC` and `CCCC[C@H](CN)Nc1nc(N)nc2cccnc12` cannot be ordered by EC50: greater than 50 µM for the first, greater than 50 µM for the second.

First: CCCC[C@@H](CO)Nc1cc(N)nc2ccccc12
Second: CCCC[C@@H](CO)Nc1nc(N)nc2ccccc12
The EC50 of the first is higher: greater than 50 µM for the first, 0.57 µM for the second.

`CCCC[C@@](C)(CO)Nc1nc(N)nc2cc(F)cnc12` and `CCCC[C@](C)(CO)Nc1nc(N)nc2cc(Cl)cnc12` cannot be ordered by EC50: greater than 50 µM for the first, greater than 42 µM for the second.

`CCCCC[C@H](CO)Nc1nc(N)nc2cccnc12` and `CCCC[C@H](CO)Nc1nc(N)nc2ccccc12` cannot be ordered by EC50: greater than 20 µM for the first, greater than 50 µM for the second.

`CCCN(CCC)C(=O)C1=Cc2ccc(-c3ccc(C(=O)N4CCCC4)cc3)cc2N=C(N)C1` [MOTOLIMOD] and `CCCC[C@@](C)(Nc1nc(N)nc2cc(F)cnc12)C(=O)O` cannot be ordered by EC50: greater than 30 µM for the first, greater than 50 µM for the second.

Work on `C[C@](CO)(CCCCO)Nc1nc(N)nc2cc(F)cnc12` yielded an EC50 greater than 50 µM.

Tested on: not listed separately
Assay: Clearance in human hepatic microsomes at 2 uM measured up to 60 mins in presence of NADPH generating system by LC-MS/MS analysis
Format: ADME, Microsome
Settings: liver microsomes

With `CCCC[C@](C)(CO)Nc1nc(N)nc2cc(Cl)cnc12` the CLhep predicted at 2 µM was 16.7 mL/min/kg.

Tested on: not listed separately
Assay: Selectivity index, ratio of CC50 for human MT4 cells to EC50 for TLR8 in human cryopreserved PBMC assessed as induction of IL-12p40 production
Settings: not given

First: CCCCCC[C@](C)(CO)Nc1nc(N)nc2cccnc12
Second: CCCC[C@@](C)(CO)Nc1nc(N)nc2cc(F)cnc12
The “Ratio CC50/EC50” value of the first is higher: 0.4 for the first, 0.2 for the second.

Tested on: not listed separately
Assay: Clearance in dog hepatic microsomes at 2 uM measured up to 60 mins in presence of NADPH generating system by LC-MS/MS analysis
Format: ADME, Canis lupus familiaris, Microsome
Settings: liver microsomes

`CCCC[C@](C)(CO)Nc1nc(N)nc2cc(Cl)cnc12` gave a CLhep predicted at 2 µM of 30 mL/min/kg.

Tested on: not listed separately
Assay: Dissociation constant, pKa of the compound
Format: physicochemical
Settings: not given

Compared with `CCCC[C@](C)(CO)Nc1nc(N)nc2cc(Cl)cnc12`, `CCCC[C@H](CO)Nc1nc(N)nc2ccccc12` is higher in pKa: 6.4 for the first, 8.2 for the second.

Tested on: not listed separately
Assay: Clearance in rat hepatic microsomes at 2 uM measured up to 60 mins in presence of NADPH generating system by LC-MS/MS analysis
Format: ADME, Microsome
Settings: liver microsomes

In the case of `CCCC[C@](C)(CO)Nc1nc(N)nc2cc(Cl)cnc12`, the CLhep predicted at 2 µM is reported as 56.7 mL/min/kg.

Tested on: not listed separately
Assay: Cytotoxicity against human MT4 cells assessed as reduction in cell viability measured after 4 to 5 days by celltiter-glo assay
Format: cell-based
Settings: time 4-5 day

Going from `CCCCCC[C@](C)(CO)Nc1nc(N)nc2cccnc12` to `CCCCC(CO)(CCCC)Nc1nc(N)nc2cccnc12`, the CC50 rises from 3.6 µM to 38 µM (11-fold).

Going from `CCCC[C@@](C)(CO)Nc1nc(N)nc2cc(F)cnc12` to `CCCC[C@](C)(CO)Nc1nc(N)nc2cc(Cl)cnc12`, the CC50 rises from 0.79 µM to 22 µM (28-fold).

`CCCC[C@@](C)(Nc1nc(N)nc2cc(F)cnc12)C(=O)O` and `C[C@](CO)(CCCCO)Nc1nc(N)nc2cc(F)cnc12` cannot be ordered by CC50: greater than 50 µM for the first, greater than 50 µM for the second.

Tested on: not listed separately
Assay: Clearance in cynomolgus monkey hepatic microsomes at 2 uM measured up to 60 mins in presence of NADPH generating system by LC-MS/MS analysis
Format: ADME, Macaca fascicularis, Microsome
Settings: liver microsomes

`CCCC[C@](C)(CO)Nc1nc(N)nc2cc(Cl)cnc12` showed a CLhep predicted at 2 µM of 23.3 mL/min/kg.
